Sampled rows, rich in hits. Any-hit rate of the full collection: about 3.1%.
HSF1 inh = HSF1 inhibition; NIH3T3-HGL HSE-luciferase, MG132-induced, luminescence 8 h; active compounds read low; activity change, negative = inhibition, % at 7.5 µM (by protocol); 300,000 tested, 0.77% active;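 active = more than half of replicate wells show activity change below -50%, luminescence cut by over half; inconclusive = some wells, but at most half, below -50%; inactive = no replicate well below -50%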;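 also: luciferase reports HSF-1 transcriptional activity via heat shock element; 0% = median of DMSO wells and -100% = zero luminescence signal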
Tb hexokinase = blocks Trypanosoma brucei hexokinase 1 activity | 220,000 tested, 0.11% active | inhibition, % at 10 µM | recombinant TbHK1, G6PDH-coupled NADH A340;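 active = inhibition of 50% or more in the single-dose primary screen; inactive = inhibition below 50%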
HSP90 inh = inhibitors of HSP90 luciferase refolding in rabbit reticulocyte lysate; luciferase refolding luminescence, 3 h; inhibition, % at 5.6 µM; 290,000 tested, 0.91% active; AID 1789;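 active = inhibition above the screen-wide mean plus 3 SD, computed separately per campaign, cut at about 16% in these data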;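 also: 0% = DMSO wells and 100% = 60 µM geldanamycin wells; inhibitors lower the luminescence because luciferase stays unfolded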
HKDC1 inh = HKDC1 (human) hexokinase inhibition | Q2TB90 | recombinant HKDC1, G6PDH/diaphorase resazurin coupled fluorescence | inhibition, % at 20 µM | AID 493160 | 340,000 tested, 0.16% active;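 active = inhibition above about 35% when tested at 20 µM, limit read from the data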;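 also: plate controls were DMSO wells with enzyme for no effect and DMSO wells lacking enzyme for full effect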
Target sequence (Q2TB90 whole entry, looked up): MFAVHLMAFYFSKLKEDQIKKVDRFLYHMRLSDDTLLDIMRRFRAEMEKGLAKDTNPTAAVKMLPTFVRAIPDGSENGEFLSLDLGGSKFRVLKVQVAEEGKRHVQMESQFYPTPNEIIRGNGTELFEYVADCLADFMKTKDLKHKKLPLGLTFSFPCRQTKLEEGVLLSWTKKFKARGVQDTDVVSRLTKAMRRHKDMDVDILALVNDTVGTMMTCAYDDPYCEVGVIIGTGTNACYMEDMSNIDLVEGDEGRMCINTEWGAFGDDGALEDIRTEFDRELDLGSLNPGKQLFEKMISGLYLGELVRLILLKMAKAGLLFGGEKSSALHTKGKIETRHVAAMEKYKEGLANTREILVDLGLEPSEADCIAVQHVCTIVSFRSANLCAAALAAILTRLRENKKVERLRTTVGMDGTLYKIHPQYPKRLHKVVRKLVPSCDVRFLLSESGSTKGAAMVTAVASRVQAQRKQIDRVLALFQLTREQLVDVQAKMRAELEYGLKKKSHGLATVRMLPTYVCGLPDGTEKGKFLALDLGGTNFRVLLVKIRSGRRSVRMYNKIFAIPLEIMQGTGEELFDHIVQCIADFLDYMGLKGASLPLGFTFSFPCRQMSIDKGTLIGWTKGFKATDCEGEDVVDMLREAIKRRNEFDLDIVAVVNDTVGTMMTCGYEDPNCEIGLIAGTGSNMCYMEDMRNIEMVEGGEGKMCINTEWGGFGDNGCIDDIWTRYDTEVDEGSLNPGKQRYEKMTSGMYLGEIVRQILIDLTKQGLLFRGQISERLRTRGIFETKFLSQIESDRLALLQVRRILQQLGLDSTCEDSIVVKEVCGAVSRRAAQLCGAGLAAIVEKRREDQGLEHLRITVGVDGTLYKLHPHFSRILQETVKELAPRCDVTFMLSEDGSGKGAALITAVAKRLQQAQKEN
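System: Recombinant HKDC1 hexokinase | Amount: HKDC1 at 5 µg/mL | Reagent: Glucose with 1 mM ATP | Doses: Single 20 µM dose | Incubation: Reaction time 90 min, room temperature, protected from light | Signal: Coupled resazurin fluorescence, excitation 525 nm, emission 613 nm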
HSF-1 act = increases HSF-1 driven luciferase reporter signal; NIH3T3-HGL HSF-1 luciferase reporter, MG132, 8 h; 100% = twice DMSO control signal; AID 504408; activation, % at 9 µM; 300,000 tested, 1.7% active;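 active = mean replicate activation of at least 50% with a set share of replicates each reaching 50%; inconclusive = only one of those two conditions met; inactive = mean below 50% and too few replicates reaching it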;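 also: 0% = median of the neutral control wells and 100% = twice that signal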
Hsp70 act = switches on Hsp70 transcription. 200,000 tested, 0.04% active. activation, % at 10 µM. HeLa Hsp70 promoter luciferase reporter, luminescence; scaled: vehicle 0, proteasome-inhibitor control 100%;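 active = activation above the mean across all tested compounds plus 3 SD, cutoff set per campaign, cut at about 5.5% in these data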;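 also: 100% = MG132 at 30 µM as the positive control and 0% = DMSO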
Active calls of the source: *; ? = inconclusive; . = no result shown.

SMILES | HSF1 inh | Tb hexokinase | HSP90 inh | HKDC1 inh | HSF-1 act | Hsp70 act
O=[N+]([O-])c1ccc(-c2nc3ccc([N+](=O)[O-])cc3[nH]2)cc1 | 37 | -24 | -1 | -4 | 55* | 0
COc1ccc2c(c1)cc(C(=O)N[C@H](C(=O)N1CCC(C(=O)O)CC1)C(C)C)n2C | -8 | . | 2 | -1 | 0 | .
O=C(c1cc(COc2ccc(F)c(F)c2)on1)N1CCN(C2CCCCC2)C(=O)C1 | 5 | . | -8 | 0 | 10 | .
COc1ccc(N2CCN(S(=O)(=O)c3c(C)n(C)c(=O)n(C)c3=O)CC2)cc1 | -7 | . | -6 | -2 | -7 | .
CCCCNC(=O)Nc1nnc(C(C)(C)C)s1 | 27 | -5 | 1 | -5 | 56* | .
O=C(Cc1ccccc1[N+](=O)[O-])NCC(=O)c1ccc2c(c1)OCO2 | -34 | . | . | -5 | -34 | .
COn1c(-c2ccccc2)nc2ccc(Cl)cc21 | 32 | 6 | -2 | 3 | 66* | 0
COc1cccc(NC(=O)COC(=O)c2cc(=O)c3ccccc3o2)c1 | . | . | . | 4 | . | .
COc1ccc(OC)c(C(C[N+](=O)[O-])c2c(C)cc3ccccn23)c1 (centres undefined) | 88 | . | -1 | -3 | 112* | .
Fc1ccc(NC(=S)Nc2cc(Cl)ccc2Cl)cc1 | 43 | 2 | 1 | -3 | 77* | 0
COc1ccc(NC(=O)C2CC(=O)NC(Nc3cccc(C)c3)=N2)cc1 (centres undefined) | 32 | 5 | 1 | -6 | 87* | 0
Nc1nc(-c2cccnc2)nc2sc3c(c12)CCCC3 | 28 | -9 | -1 | -2 | 80* | 0
Cc1cc(C)cc(NC(=O)C2CCCN(c3ncccn3)C2)c1 (centres undefined) | -5 | . | -4 | -2 | 3 | .
c1ccc2c(CSc3nnc(-c4ccncc4)o3)cccc2c1 | 35 | 1 | 5 | 5 | 59* | 0
CC(C)c1nc2ccccc2c2nnc(SCC(=O)NCc3ccco3)n12 | -60* | 12 | 2 | -7 | -69 | 0
O=C(N/N=C/c1cn(-c2cccs2)nc1-c1ccccc1)c1ccccc1Cl | 22 | -7 | 3 | -6 | 59* | 0
CCn1c(SCC(=O)c2ccc(Cl)cc2)nnc1-c1ccoc1C | 40 | 1 | 1 | 4 | 75* | 0
Cc1nc(-c2ccccn2)sc1C(=O)Nc1ccc(F)cc1 | 9 | -21 | -1 | -5 | 27 | 0
COc1cc(/C=C2/C(=O)N(c3ccc([N+](=O)[O-])cc3)N=C2N2CCOCC2)ccc1O | -2 | -43 | 5 | 5 | -6 | .
CC(C)(CO)NC(=O)CC1C(=O)NCCN1CC(c1ccccc1)c1ccccc1 (centres undefined) | 3 | 0 | -3 | -1 | -1 | 0
CN(C)/C=C/C(=O)c1cccc(Oc2ncccn2)c1 | 49 | -27 | -2 | -1 | 72* | 0
COCCCNC(=O)CC(NS(=O)(=O)c1ccc(OC)cc1)c1ccc(OC)cc1 (centres undefined) | -5 | 3 | 1 | -8 | -12 | 0
C/C(=N\OC(=O)c1ccc(Br)cc1)c1ccccn1 | -6 | 25 | -3 | -11 | 1 | 0
O=C(Nc1ccc2c(c1)CCC2)c1cc2ccccc2o1 | 26 | -2 | 4 | 5 | 63* | 0
Cc1c(C2=CCN(S(=O)(=O)c3ccc(Br)cc3)CC2)c2ccccc2n1C | -60* | 28 | 4 | -4 | -70 | 0
SMILES | HSF1 inh | Tb hexokinase | HSP90 inh | HKDC1 inh | HSF-1 act | Hsp70 act
CCOC(=O)CNC(=O)CSc1nnc(-c2ccco2)n1Cc1ccco1 | -4 | 7 | 0 | -9 | -5 | 0
CCCC(=O)N(CCN1CCOCC1)c1nc2c(OC)ccc(OC)c2s1 | -5 | . | 1 | 7 | 1 | .
CC(=O)c1ccc(NC(=O)C2C3C=CC(O3)C2C(=O)O)cc1 (centres undefined) | 11 | . | 2 | 1 | 58* | .
C=CCn1c(=O)c(C(=O)Nc2ccccc2C)c(O)c2ccccc21 | 32 | . | -1 | -2 | 75* | .
COc1cc(/C=C/C(=O)c2ccc(C)c([N+](=O)[O-])c2)cc(OC)c1O | 70 | -1 | -3 | 17 | 128* | 0
O=c1cc(COc2ccc(Cl)c(Cl)c2)nc2sccn12 | 35 | -13 | 3 | -3 | 57* | .
O=C(COC(=O)c1ccccc1C(=O)c1ccccc1)NCCc1ccccc1 | 17 | -3 | 1 | 9 | 55* | 0
COc1ccc(N/C=C2\CCOC2=O)cc1 | 0 | -45 | 2 | -7 | -3 | 0
Cc1ccc(NC(=O)CC(C)S(=O)(=O)c2ccc3c(c2)NC(=O)CO3)cc1C (centres undefined) | -3 | . | 3 | 5 | -4 | .
COc1ccc(/C=C/C(O)=C2/C(=O)N(C)C3(C)CC2c2ccccc2O3)cc1 (centres undefined) | 22 | -32 | 2 | 8 | 65* | 0
COc1ccc(-c2nc(-c3ccncc3)no2)cc1 | 27 | . | 21* | -3 | 54* | .
CCN(CC)S(=O)(=O)c1ccc(C)c(NC(=S)Nc2cccc(S(=O)(=O)N3CCCCCC3)c2)c1 | 21 | 22 | -2 | -4 | 56* | 0
CSc1ccccc1C(=O)N(CC1CCCO1)c1c(N)n(Cc2ccccc2)c(=O)[nH]c1=O (centres undefined) | 0 | . | . | -2 | -13 | .
Cc1ccc2nc(-c3ccc(NC(=O)Cc4cccs4)cc3)[nH]c2c1 | 37 | -8 | -5 | 0 | 76* | 0
CN1C(=O)C2C(c3ccc(N(C)C)cc3)=NN(Cc3ccccc3)C2C1=O (centres undefined) | 29 | -22 | 4 | 3 | 75* | 0
CC(C)CNC(=O)COCc1cc(-c2ccc3c(c2)OCO3)on1 | 11 | . | -2 | -10 | 20 | .
CCOC(=O)Cc1csc(SCC(=O)N(CC(C)C)c2c(N)n(Cc3ccccc3)c(=O)[nH]c2=O)n1 | 2 | . | . | -4 | -8 | .
C=CCn1c(=O)c2ccccc2n2c(SCC(=O)Nc3sc(C(=O)N(CC)CC)c(C)c3C(=O)OCC)nnc12 | 5 | -11 | -3 | 11 | 13 | 0
Oc1ccccc1-c1cc(-c2ccccc2)no1 | 10 | -5 | -1 | -4 | 5 | 0
COc1cc(/C=C2\COC/C(=C\c3ccc(O)c(OC)c3)C2=O)ccc1O | 12 | -31 | 6 | 22 | 19 | .
CCCCn1cc(S(=O)(=O)c2ccccc2)c(=O)c2cc(C)ccc21 | -74* | . | -1 | -5 | -80 | .
COc1ccc(C)cc1S(=O)(=O)N1CCC(C(=O)NCCc2ccccc2)CC1 | -4 | -3 | 3 | -11 | 8 | 0
COc1cc(C(=O)OCC(=O)Nc2ccc(N3CCOCC3)cc2)ccc1OCC(C)C | 1 | . | . | -5 | 9 | .
COC(=O)C1CCN(C(=O)CSc2nnc(-c3ccccc3)o2)CC1 | -2 | . | . | -6 | -25 | .
O=C(Nc1ccc2c(c1)nc1n2CCOC1)c1ccco1 | 2 | -10 | 3 | -11 | 20 | 0
CC(C)(C)NC(=O)CN(C(=O)c1snc(C(=O)NC2CCCCC2)c1N)c1ccccc1F | -6 | . | -2 | 3 | 0 | .
COc1ccc(OCc2cc(C(=O)N(C)Cc3cc(C)no3)no2)c(Cl)c1 | 37 | . | -3 | -2 | 30 | .
